Experimental findings from ChEMBL document CHEMBL1131153, “Metabolites of the angiotensin II antagonist tasosartan: the importance of a second acidic group” (J Med Chem, 1998) are described below.

A word on the IC50: it is the concentration at which inhibition is half-maximal. As a reminder, the inhibition is the change of the read-out against control, counted positive when it falls.

Assay [1] deals with T1, Angiotensin II receptor (AT-1) type-1 (Rattus norvegicus, UniProt P29089+P25095).
T1 sequence (P29089 whole entry): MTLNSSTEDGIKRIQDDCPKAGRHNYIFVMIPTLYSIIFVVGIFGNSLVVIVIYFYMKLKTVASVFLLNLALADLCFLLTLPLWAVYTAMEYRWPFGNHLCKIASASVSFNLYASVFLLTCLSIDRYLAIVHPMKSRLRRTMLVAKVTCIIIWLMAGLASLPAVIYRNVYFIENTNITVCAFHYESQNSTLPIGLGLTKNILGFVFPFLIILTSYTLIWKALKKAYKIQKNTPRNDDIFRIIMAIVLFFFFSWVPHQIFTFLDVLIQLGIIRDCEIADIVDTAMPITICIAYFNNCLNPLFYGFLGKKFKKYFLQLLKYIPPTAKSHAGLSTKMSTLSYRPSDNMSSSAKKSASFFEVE
T1 sequence (P25095 whole entry): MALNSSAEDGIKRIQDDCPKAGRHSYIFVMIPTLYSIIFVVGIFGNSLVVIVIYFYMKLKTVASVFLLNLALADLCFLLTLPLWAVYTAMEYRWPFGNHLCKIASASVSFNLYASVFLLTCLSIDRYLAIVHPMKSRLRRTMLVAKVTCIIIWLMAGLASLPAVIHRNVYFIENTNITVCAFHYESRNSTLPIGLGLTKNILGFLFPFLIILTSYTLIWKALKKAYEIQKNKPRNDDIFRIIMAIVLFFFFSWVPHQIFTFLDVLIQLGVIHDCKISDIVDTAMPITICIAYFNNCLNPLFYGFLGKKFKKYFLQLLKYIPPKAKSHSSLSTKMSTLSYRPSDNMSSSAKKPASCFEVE
Put plainly: Compound was evaluated for the in vitro inhibition of specific binding of [125I]-A II to Angiotensin II receptor, type 1 from rat adrenal membranes. In kind it is cell membranes, Membrane.

Assay [2] relates to Rattus norvegicus. Put plainly: Compound was evaluated for maximum decrease in mean arterial pressure after an intravenous dose of 1.0 mg/kg in rats. It counts as functional, Artery. The procedure, abridged: (§1)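 Renal hypertension produced in 150 g Sprague-Dawley rats by clipping the left renal artery (silver wire, 0.2 mm ID), used after 4–7 weeks. Right carotid cannulated under pentobarbital (50 mg/kg ip) with saline infusion at 5 µL/min. Intravenous dosing, then MAP and heart rate monitored over 24 h. Maximum MAP decrease reported as mean ± SE versus vehicle-treated rats.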

Assay [3] has as its system Rattus norvegicus. Put plainly: Compound was evaluated for maximum decrease in mean arterial pressure after an intravenous dose of 10.0 mg/kg in rats. It counts as functional, Artery. The procedure, abridged: as §1
For assay [4], the system named is Rattus norvegicus. The experiment in a line: Compound was evaluated for maximum decrease in mean arterial pressure after an intravenous dose of 3.0 mg/kg in rats. In kind it is functional, Artery. Summed up: as §1
Assay [5] concerns Rattus norvegicus. Put plainly: Compound was evaluated for maximum decrease in mean arterial pressure after an intragastric dose of 1.0 mg/kg in rats. It counts as functional, Artery. The procedure, abridged:
(§2)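 Goldblatt 2K-1C model: Sprague-Dawley rats (150 g) under pentobarbital (50 mg/kg ip) had the left renal artery clipped with a silver wire (0.2 mm internal diameter). Hypertension developed over 4–7 weeks, then the right carotid was cannulated under pentobarbital and saline infused at 5 µL/min. Dosing by gastric gavage in 0.5% methyl cellulose, 5 mL/kg. MAP recorded for 24 h; maximum fall reported, mean ± SE, 6–12 rats/group.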

Assay [6] relates to Rattus norvegicus. The experiment in a line: Compound was evaluated for maximum decrease in mean arterial pressure after an intragastric dose of 10.0 mg/kg in rats. In kind it is functional, Artery. Summed up:
as §2

Assay [7] deals with Rattus norvegicus. Put plainly: Compound was evaluated for maximum decrease in mean arterial pressure after an intragastric dose of 3.0 mg/kg in rats. In kind it is functional, Artery. Summed up: as §2
Assay [8] has as its target Angiotensin II receptor (AT-1) type-1 (Rattus norvegicus) (UniProt P29089+P25095). The experiment in a line: Compound was evaluated for the in vitro inhibition of specific binding of [125I]-A II to Angiotensin II receptor, type 1 in rat liver membrane at 100 nM.
Assay [9] concerns Rattus norvegicus. Put plainly: Compound was evaluated for maximum decrease in mean arterial pressure after an intravenous dose of 0.03 mg/kg in rats. It counts as functional, Artery. Summed up: as §1
Assay [10] has as its system Rattus norvegicus. Put plainly: Compound was evaluated for maximum decrease in mean arterial pressure after an intravenous dose of 0.10 mg/kg in rats. In kind it is functional, Artery. To be noted: dose 0.1 mg/kg. The procedure, abridged:
as §1

Assay [11] deals with Rattus norvegicus. The experiment in a line: Compound was evaluated for maximum decrease in mean arterial pressure after an intravenous dose of 0.1 mg/kg in rats. In kind it is functional, Artery. Summed up:
as §1

For assay [12], the system named is Rattus norvegicus. Put plainly: Compound was evaluated for maximum decrease in mean arterial pressure after an intragastric dose of 0.1 mg/kg in rats. In kind it is functional, Artery. Summed up:
as §2

Assay [13] concerns Rattus norvegicus. The experiment in a line: Compound was evaluated for maximum decrease in mean arterial pressure after an intragastric dose of 0.3 mg/kg in rats. It counts as functional, Artery. The procedure, abridged:
as §2

The subject of assay [14] is Rattus norvegicus. Put plainly: Compound was evaluated for maximum decrease in mean arterial pressure after an intragastric dose of 30.0 mg/kg in rats. In kind it is functional, Artery. Summed up:
as §2

Consider `Cc1nc(C)c2ccc(=O)n(Cc3ccc(-c4ccccc4-c4nn[nH]n4)cc3)c2n1`, for which the IC50 in assay [1] worked out at 6.5 nM.

As for `Cc1nc(CO)nc2c1c(O)cc(=O)n2Cc1ccc(-c2ccccc2-c2nn[nH]n2)cc1`, the IC50 in [1] is recorded as 0.41 nM.

On to `Cc1nc(C)c2c(n1)N(Cc1ccc(-c3ccccc3-c3nn[nH]n3)cc1)C(=O)CC2O` (centres undefined), for which the MAP in [2] is listed as 51 mmHg; in assay [3], 41 mmHg; in assay [4], 47 mmHg; in [5], 55 mmHg; in assay [6], 71 mmHg; in assay [7], 54 mmHg.

Regarding `Cc1nc(C)c2c(n1)N(Cc1ccc(-c3ccccc3-c3nnn(C4OC(C(=O)O)C(O)C(O)C4O)n3)cc1)C(=O)CC2` (centres undefined), in [8], the inhibition came out at 3.5%.

For `Cc1nc(C)c2c(O)cc(=O)n(Cc3ccc(-c4ccccc4-c4nn[nH]n4)cc3)c2n1` [ENOLTASOSARTAN], the IC50 in assay [1] came to 0.17 nM. Further, the MAP amounted to 34 mmHg in assay [9], 67 mmHg in assay [10], 66 mmHg in assay [6] and 39 mmHg in [7].

In assay [1], `Cc1nc(C)c2c(n1)N(Cc1ccc(-c3ccccc3-c3nnn[nH]3)cc1)C(=O)CC2` [TASOSARTAN] showed an IC50 of 1.2 nM. In addition, the MAP in assay [11] was found to be 37 mmHg; in assay [2], 53 mmHg; in assay [4] it was 54 mmHg; in assay [12] it was 6 mmHg; in assay [13], 45 mmHg; in assay [5], 71 mmHg. The MAP in [6] is given as 81 mmHg; in assay [7] it was 76 mmHg; in assay [14], 80 mmHg.
